Experiments:
[1] = Lipophilicity, log P of the compound; type: physicochemical; conditions: octanol/water
Chlorella vulgaris = experiment: Antialgal activity in green algae Chlorella vulgaris assessed as reduction of chlorophyll content; type: functional, organism-based
How it was run: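 Algal suspensions (initial Chl 0.01 mg·L-1) grown 7 days, 16 h light/8 h dark, PAR 80 μmol/m2∙s, pH 7.2, with compound at 0.83–100 μmol·L-1 (DMSO ≤0.25%, same in controls). Chl extracted into methanol, read spectrophotometrically. IC50 = concentration halving chlorophyll versus control, or % of control ± S.D.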

Spinacia oleracea = experiment: Inhibition of photosynthetic electron transport in Spinacia oleracea (spinach) chloroplasts assessed as decrease in oxygen evolution measured after irradiated with 250 W halogen lamp by herbicidal assay in presence of electron acceptor 2,6-dichlorophenol-indophenol; type: functional; conditions: L., light or radiation study
How it was run: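 Spinach chloroplasts in phosphate buffer (0.02 mol·L-1, pH 7.2) with sucrose 0.4 mol·L-1, MgCl2 0.005 mol·L-1, NaCl 0.015 mol·L-1; chlorophyll 30 mg/L. DCPIP photoreduction followed under ~100 W/m2 halogen light through 4 cm water filter, 22 °C. Compounds in DMSO (up to 4%). IC50 = molar concentration giving 50% drop in oxygen evolution versus untreated control.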

[2] = Chlorella vulgaris, read-out: IC50

Row | SMILES | logP [1] | IC50 (Chlorella vulgaris) | IC50 (Spinacia oleracea) [µM] | IC50 (Chlorella vulgaris; [2]) [µM]
1 | Cc1ccc(NC(=O)c2cncc(Cl)n2)cc1I | 3.33 | ND(Insoluble) | 51 | 
2 | Cc1cc(NC(=O)c2cnc(C(C)(C)C)cn2)ccc1Cl | 3.76 |  | 190 | 44
3 | CC(C)(C)c1ncc(C(=O)Nc2ccccc2F)nc1Cl | 3.78 |  | 69 | 89
4 | CC(C)(C)c1ncc(C(=O)Nc2ccc(C(F)(F)F)cc2)nc1Cl | 4.54 | ND(Insoluble) | 184 | 
5 | Cc1cc(NC(=O)c2cncc(Cl)n2)ccc1Cl | 2.53 |  | 595 | 80
6 | CN(C)C(=O)Nc1ccc(Cl)c(Cl)c1 [DCMU] | 2.76 |  |  | 
